Key:
[1] = biological target: Mitogen-activated protein kinase 9 (Homo sapiens) (UniProt P45984); assay: Binding affinity to wild-type human full length JNK2 (M1 to Q382 residues) expressed in HEK293 cells at 1 uM by Kinomescan method relative to control; format: cell-based
Method in brief: (§1)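 Run as one kinome-wide competition binding panel with each compound at a single fixed concentration. Results were plotted as a kinome-wide selectivity map.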

[2] = biological target: Serine/threonine-protein kinase Nek2 (Homo sapiens) (UniProt P51955); assay: Binding affinity to wild-type human partial length NEK2 (M1 to K309 residues) expressed in Escherichia coli BL21 at 1 uM by Kinomescan method relative to control
Chain of Serine/threonine-protein kinase Nek2 (Homo sapiens) (P51955 whole entry, the tested form may be a part): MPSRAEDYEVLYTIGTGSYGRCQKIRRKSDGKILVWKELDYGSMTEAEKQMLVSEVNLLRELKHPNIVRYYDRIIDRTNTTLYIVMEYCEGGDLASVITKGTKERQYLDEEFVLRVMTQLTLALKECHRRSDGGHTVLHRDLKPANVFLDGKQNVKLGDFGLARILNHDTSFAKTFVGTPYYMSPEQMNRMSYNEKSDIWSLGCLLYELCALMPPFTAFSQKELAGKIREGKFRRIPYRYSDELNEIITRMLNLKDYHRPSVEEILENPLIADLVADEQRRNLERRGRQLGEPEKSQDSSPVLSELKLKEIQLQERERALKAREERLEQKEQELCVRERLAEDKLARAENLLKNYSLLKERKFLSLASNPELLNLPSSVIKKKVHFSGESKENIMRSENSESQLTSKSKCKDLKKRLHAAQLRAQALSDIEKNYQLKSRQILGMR

[3] = biological target: Epidermal growth factor receptor (Homo sapiens) (UniProt P00533); assay: Binding affinity to wild-type human partial length EGFR (R669 to V1011 residues) expressed in Escherichia coli BL21 at 1 uM by Kinomescan method relative to control
Chain of Epidermal growth factor receptor (Homo sapiens) (P00533 whole entry, the tested form may be a part): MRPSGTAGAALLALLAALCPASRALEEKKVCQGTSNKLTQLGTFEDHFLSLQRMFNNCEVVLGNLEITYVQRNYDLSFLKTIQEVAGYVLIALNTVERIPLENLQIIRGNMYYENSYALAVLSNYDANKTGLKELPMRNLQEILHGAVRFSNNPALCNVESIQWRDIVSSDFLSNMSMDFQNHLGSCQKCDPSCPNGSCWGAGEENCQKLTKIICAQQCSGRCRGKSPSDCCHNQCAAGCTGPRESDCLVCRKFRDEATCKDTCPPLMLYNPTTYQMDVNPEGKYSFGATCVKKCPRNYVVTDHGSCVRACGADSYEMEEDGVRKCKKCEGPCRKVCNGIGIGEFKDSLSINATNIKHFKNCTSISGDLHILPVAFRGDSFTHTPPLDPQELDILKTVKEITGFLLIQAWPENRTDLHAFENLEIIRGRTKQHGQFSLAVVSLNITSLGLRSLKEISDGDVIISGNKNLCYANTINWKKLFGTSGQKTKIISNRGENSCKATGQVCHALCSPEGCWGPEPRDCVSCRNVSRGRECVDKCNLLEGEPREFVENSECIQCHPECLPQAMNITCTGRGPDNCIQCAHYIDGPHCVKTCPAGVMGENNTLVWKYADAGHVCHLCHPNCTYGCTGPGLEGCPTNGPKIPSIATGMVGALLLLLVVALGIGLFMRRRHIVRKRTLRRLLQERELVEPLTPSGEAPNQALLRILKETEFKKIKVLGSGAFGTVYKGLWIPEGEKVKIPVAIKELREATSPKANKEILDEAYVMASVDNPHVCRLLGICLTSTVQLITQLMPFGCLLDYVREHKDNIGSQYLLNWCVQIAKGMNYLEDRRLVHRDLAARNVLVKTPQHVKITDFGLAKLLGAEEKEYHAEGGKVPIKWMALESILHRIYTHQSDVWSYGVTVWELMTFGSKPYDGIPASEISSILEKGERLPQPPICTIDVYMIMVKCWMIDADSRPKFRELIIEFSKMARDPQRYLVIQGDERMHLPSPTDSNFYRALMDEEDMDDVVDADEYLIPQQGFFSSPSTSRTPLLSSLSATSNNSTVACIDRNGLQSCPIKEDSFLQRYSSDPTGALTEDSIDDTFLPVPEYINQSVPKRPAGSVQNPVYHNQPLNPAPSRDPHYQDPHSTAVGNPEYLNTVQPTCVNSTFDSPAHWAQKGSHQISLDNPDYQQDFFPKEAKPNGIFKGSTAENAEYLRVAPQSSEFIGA

[4] = biological target: Cytoplasmic tyrosine-protein kinase BMX (Homo sapiens) (UniProt P51813); assay: Binding affinity to wild-type human full length BMX (M1 to H675 residues) expressed in Escherichia coli BL21 at 1 uM by Kinomescan method relative to control
[5] = biological target: Fibroblast growth factor receptor 2 (Homo sapiens) (UniProt P21802); assay: Binding affinity to wild-type human partial length FGFR2 (D457 to E769 residues) expressed in Escherichia coli BL21 at 1 uM by Kinomescan method relative to control
[6] = biological target: NUAK family SNF1-like kinase 1 (Homo sapiens) (UniProt O60285); assay: Binding affinity to wild-type human partial length ARK5 (E25 to I332 residues) expressed in Escherichia coli BL21 at 1 uM by Kinomescan method relative to control
Method in brief: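 Kinome-wide competition binding panel run by an outside provider, with each compound tested at a single concentration. Activity is read against the kinase panel.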

[7] = biological target: Receptor tyrosine-protein kinase erbB-2 (Homo sapiens) (UniProt P04626); assay: Binding affinity to wild-type human partial length ERBB2 (K646 to V1225 residues) expressed in HEK293 cells at 1 uM by Kinomescan method relative to control; format: cell-based
[8] = biological target: Casein kinase I isoform gamma-1 (Homo sapiens) (UniProt Q9HCP0); assay: Binding affinity to wild-type human partial length CSNK1G1 (T15 to S353 residues) expressed in Escherichia coli BL21 at 1 uM by Kinomescan method relative to control
Chain of Casein kinase I isoform gamma-1 (Homo sapiens) (Q9HCP0 whole entry, looked up, the tested form may be a part, canonical isoform): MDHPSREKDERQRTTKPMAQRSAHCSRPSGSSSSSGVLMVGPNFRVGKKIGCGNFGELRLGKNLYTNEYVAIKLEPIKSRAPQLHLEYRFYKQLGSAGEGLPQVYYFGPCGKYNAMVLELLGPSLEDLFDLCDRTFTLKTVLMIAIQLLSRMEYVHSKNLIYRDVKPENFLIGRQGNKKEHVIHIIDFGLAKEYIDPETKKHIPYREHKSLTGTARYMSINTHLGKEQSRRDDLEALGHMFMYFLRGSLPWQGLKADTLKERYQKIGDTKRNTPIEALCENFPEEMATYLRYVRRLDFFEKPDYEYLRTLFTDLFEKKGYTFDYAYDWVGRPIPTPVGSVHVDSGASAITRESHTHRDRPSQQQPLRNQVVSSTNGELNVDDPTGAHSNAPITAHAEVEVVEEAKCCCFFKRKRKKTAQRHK

[9] = biological target: Bone morphogenetic protein receptor type-1B (Homo sapiens) (UniProt O00238); assay: Binding affinity to wild-type human partial length BMPR1B (D178 to L502 residues) expressed in HEK293 cells at 1 uM by Kinomescan method relative to control; format: cell-based
[10] = biological target: Serine/threonine-protein kinase 10 (Homo sapiens) (UniProt O94804); assay: Binding affinity to wild-type human partial length LOK (E16 to V314 residues) expressed in Escherichia coli BL21 at 1 uM by Kinomescan method relative to control
Chain of Serine/threonine-protein kinase 10 (Homo sapiens) (O94804 whole entry, looked up, the tested form may be a part): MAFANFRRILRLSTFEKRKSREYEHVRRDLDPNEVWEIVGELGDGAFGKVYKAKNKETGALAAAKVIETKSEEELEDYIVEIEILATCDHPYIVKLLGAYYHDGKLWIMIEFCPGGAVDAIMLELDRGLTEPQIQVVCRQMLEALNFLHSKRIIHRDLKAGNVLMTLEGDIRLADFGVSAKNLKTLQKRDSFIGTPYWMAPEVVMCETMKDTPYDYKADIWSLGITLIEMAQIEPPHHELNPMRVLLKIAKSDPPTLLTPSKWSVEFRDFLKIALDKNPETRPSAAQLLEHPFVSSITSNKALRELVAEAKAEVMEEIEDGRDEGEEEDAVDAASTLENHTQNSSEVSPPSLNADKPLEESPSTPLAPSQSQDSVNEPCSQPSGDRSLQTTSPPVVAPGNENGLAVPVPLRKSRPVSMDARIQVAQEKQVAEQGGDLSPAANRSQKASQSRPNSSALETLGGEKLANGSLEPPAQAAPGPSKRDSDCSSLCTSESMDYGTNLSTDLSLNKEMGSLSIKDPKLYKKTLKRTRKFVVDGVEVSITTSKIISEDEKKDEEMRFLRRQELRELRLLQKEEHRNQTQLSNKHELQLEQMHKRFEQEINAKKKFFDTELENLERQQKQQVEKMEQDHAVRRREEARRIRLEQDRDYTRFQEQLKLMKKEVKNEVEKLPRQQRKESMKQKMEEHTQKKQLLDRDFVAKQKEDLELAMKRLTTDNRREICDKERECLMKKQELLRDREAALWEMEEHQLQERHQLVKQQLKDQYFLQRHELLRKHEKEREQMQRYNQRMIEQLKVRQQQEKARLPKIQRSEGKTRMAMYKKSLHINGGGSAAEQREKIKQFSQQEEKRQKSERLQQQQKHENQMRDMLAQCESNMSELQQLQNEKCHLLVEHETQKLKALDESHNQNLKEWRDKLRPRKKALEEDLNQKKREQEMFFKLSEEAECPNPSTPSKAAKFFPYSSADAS

[11] = biological target: Rho-associated protein kinase 2 (Homo sapiens) (UniProt O75116); assay: Binding affinity to wild-type human partial length ROCK2 (M1 to T431 residues) expressed in HEK293 cells at 1 uM by Kinomescan method relative to control; format: cell-based
[12] = biological target: Dual specificity tyrosine-phosphorylation-regulated kinase 2 (Homo sapiens) (UniProt Q92630); assay: Binding affinity to wild-type human full length DYRK2 (M1 to S528 residues) expressed in HEK293 cells at 1 uM by Kinomescan method relative to control; format: cell-based; method in brief: as §1
[13] = Half life in mouse hepatic microsomes at 1 mg/ml; format: ADME, Liver, microsome
[14] = biological target: Macrophage colony-stimulating factor 1 receptor (Homo sapiens) (UniProt P07333); assay: Binding affinity to wild-type human partial length autoinhibited CSF1R (Y538 to S939 residues) expressed in HEK293 cells at 1 uM by Kinomescan method relative to control; format: cell-based; parameters: scale not given: the % may be the effect or the level left
[15] = biological target: Peripheral plasma membrane protein CASK (Homo sapiens) (UniProt O14936); assay: Binding affinity to wild-type human partial length CASK (M1 to H315 residues) expressed in HEK293 cells at 1 uM by Kinomescan method relative to control; format: cell-based
[16] = biological target: Cyclin-dependent kinase-like 5 (Homo sapiens) (UniProt O76039); assay: Binding affinity to wild-type human partial length CDKL5 (M1 to S337 residues) expressed in HEK293 cells at 1 uM by Kinomescan method relative to control; format: cell-based
Chain of Cyclin-dependent kinase-like 5 (Homo sapiens) (O76039 whole entry, the tested form may be a part): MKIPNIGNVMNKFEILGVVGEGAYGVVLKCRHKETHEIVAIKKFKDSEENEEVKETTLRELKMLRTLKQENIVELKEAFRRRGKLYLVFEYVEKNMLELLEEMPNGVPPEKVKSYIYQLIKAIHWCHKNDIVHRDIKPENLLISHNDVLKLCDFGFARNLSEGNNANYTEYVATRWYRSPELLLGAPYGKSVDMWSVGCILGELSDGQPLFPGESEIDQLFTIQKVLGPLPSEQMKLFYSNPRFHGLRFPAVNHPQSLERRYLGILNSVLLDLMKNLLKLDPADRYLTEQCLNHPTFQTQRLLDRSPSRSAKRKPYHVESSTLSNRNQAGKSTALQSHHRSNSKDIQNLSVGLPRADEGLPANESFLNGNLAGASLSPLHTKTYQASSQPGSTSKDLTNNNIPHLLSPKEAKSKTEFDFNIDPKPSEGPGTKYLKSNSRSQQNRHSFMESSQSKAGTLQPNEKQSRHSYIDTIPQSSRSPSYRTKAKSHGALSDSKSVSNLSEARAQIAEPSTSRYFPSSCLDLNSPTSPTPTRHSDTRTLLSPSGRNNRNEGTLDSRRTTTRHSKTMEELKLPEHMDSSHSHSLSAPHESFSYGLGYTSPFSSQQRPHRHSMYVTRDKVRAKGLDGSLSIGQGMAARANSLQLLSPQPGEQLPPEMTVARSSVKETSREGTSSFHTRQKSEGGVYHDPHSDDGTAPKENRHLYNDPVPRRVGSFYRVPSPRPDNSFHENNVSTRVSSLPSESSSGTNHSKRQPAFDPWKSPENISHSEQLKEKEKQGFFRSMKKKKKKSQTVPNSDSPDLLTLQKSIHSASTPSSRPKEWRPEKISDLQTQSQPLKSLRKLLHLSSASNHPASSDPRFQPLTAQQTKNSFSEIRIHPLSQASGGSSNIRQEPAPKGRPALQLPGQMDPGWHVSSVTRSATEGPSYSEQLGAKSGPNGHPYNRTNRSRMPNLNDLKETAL

[17] = biological target: Dual specificity mitogen-activated protein kinase kinase 5 (Homo sapiens) (UniProt Q13163); assay: Binding affinity to wild-type human partial length MEK5 (L98 to P448 residues) expressed in HEK293 cells at 1 uM by Kinomescan method relative to control; format: cell-based
[18] = biological target: Receptor tyrosine-protein kinase erbB-4 (Homo sapiens) (UniProt Q15303); assay: Binding affinity to wild-type human partial length ERBB4 (L690 to K994 residues) expressed in Escherichia coli BL21 at 1 uM by Kinomescan method relative to control
[19] = biological target: Dual specificity protein kinase CLK2 (Homo sapiens) (UniProt P49760); assay: Binding affinity to wild-type human partial length CLK2 (D144 to R498 residues) expressed in Escherichia coli BL21 at 1 uM by Kinomescan method relative to control
Chain of Dual specificity protein kinase CLK2 (Homo sapiens) (P49760 whole entry, looked up, the tested form may be a part): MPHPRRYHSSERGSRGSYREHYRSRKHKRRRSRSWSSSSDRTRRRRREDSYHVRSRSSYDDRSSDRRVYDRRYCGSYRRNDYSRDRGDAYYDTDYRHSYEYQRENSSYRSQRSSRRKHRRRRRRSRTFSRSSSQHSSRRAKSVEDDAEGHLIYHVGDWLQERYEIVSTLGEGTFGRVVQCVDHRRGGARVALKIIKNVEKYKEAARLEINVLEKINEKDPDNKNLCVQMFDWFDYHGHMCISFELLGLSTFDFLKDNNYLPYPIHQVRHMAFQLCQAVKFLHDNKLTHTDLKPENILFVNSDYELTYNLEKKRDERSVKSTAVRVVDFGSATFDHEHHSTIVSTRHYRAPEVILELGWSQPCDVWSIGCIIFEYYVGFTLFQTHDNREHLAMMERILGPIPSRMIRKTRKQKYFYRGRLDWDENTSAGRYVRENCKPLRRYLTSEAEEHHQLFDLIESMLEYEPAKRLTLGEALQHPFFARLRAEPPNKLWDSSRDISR

[20] = biological target: Serine/threonine-protein kinase ULK2 (Homo sapiens) (UniProt Q8IYT8); assay: Binding affinity to wild-type human partial length ULK2 (M1 to S301 residues) expressed in HEK293 cells at 1 uM by Kinomescan method relative to control; format: cell-based
[21] = biological target: Tyrosine-protein kinase Fes/Fps (Homo sapiens) (UniProt P07332); assay: Binding affinity to wild-type human partial length FES (I527 to R822 residues) expressed in Escherichia coli BL21 at 1 uM by Kinomescan method relative to control
[22] = system: Fibroblast growth factor receptor 3 (Homo sapiens), P22607 [G697C]; assay: Binding affinity to human partial length FGFR3 G697C mutant (R442 to S771 residues) expressed in Escherichia coli BL21 at 1 uM by Kinomescan method relative to control
[23] = biological target: Calcium/calmodulin-dependent protein kinase type 1 (Homo sapiens) (UniProt Q14012); assay: Binding affinity to wild-type human full length CAMK1 (M1 to L370 residues) expressed in Escherichia coli BL21 at 1 uM by Kinomescan method relative to control
[24] = biological target: Tyrosine-protein kinase receptor UFO (Homo sapiens) (UniProt P30530); assay: Binding affinity to wild-type human partial length AXL (R497 to Y821 residues) expressed in Escherichia coli BL21 at 1 uM by Kinomescan method relative to control
[25] = biological target: Phosphatidylinositol 4-phosphate 5-kinase type-1 gamma (Homo sapiens) (UniProt O60331); assay: Binding affinity to wild-type human partial length PIP5K1C (M1 to T668 residues) expressed in HEK293 cells at 1 uM by Kinomescan method relative to control; format: cell-based
HeLa = assay: Cytotoxicity against human HeLa cells assessed as reduction in cell viability after 72 hrs by CellTiter-Glo assay; format: functional, cell-based
Method in brief: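 Cells were treated across a dose-response range for 72 h, and viability was read by CellTiter-Glo luminescence. Measurements were made in triplicate and reported with standard error.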

Chain of Mitogen-activated protein kinase 9 (Homo sapiens) (P45984 whole entry, looked up, the tested form may be a part): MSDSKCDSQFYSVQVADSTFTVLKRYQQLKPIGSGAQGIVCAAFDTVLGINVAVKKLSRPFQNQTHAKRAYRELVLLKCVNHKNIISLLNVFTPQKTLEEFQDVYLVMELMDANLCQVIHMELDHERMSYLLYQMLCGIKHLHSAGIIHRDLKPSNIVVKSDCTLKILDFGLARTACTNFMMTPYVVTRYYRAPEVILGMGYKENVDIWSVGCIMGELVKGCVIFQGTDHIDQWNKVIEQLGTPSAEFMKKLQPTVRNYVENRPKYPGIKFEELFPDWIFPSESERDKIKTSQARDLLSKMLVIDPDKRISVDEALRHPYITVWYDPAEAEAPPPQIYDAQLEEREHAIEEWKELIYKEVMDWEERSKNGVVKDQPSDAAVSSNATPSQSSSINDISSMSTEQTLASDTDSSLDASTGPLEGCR

| SMILES | Activity [1] [%] | Activity [2] [%] | Activity [3] [%] | Activity [4] [%] | Activity [5] [%] | Activity [6] [%] | Activity [7] [%] | Activity [8] [%] | Activity [9] [%] | Activity [10] [%] | Activity [11] [%] | Activity [12] [%] | t1/2 [13] [min] | Activity [14] [%] | Activity [15] [%] | Activity [16] [%] | Activity [17] [%] | Activity [18] [%] | Activity [19] [%] | Activity [20] [%] | further results |
| --- | --- | --- | --- | --- | --- | --- | --- | --- | --- | --- | --- | --- | --- | --- | --- | --- | --- | --- | --- | --- | --- |
| CCC(=O)Nc1ccc(C(=O)Nc2ccc(Nc3ncc4c(n3)N(C)c3ccc(C)cc3C(=O)N4C)cc2)cc1 | 91 | 100 | 69 | 90 | 89 | 85 | 100 | 100 | 62 | 78 | 78 | 100 | 2.9 | 65 | 80 | 89 | 90 | 96 | 88 | 82 | Activity [21]: 99%; Activity [22]: 95%; Activity [23]: 90%; Activity [24]: 87%; Activity [25]: 88%; IC50 (HeLa): < 1 nM |
| C=CC(=O)Nc1ccc(C(=O)Nc2ccc(Nc3ncc4c(n3)N(C)c3ccc(C)cc3C(=O)N4C)cc2)cc1 | 92 | 99 | 83 | 99 | 88 | 84 | 93 | 100 | 100 | 100 | 100 | 92 | 7.5 | 100 | 97 | 98 | 99 | 96 | 99 | 94 | Activity [21]: 90%; Activity [22]: 93%; Activity [23]: 88%; Activity [24]: 95%; Activity [25]: 98%; IC50 (HeLa): < 1 nM |
